Laboratory results as given in ChEMBL document CHEMBL4261600 (Eur J Med Chem, 2018).

Assays:
[1] = target: cGMP-dependent protein kinase 2 (Homo sapiens) (UniProt Q13237); assay: Binding affinity to wild-type human partial length PRKG2 (S422 to F762 residues) expressed in mammalian expression system assessed as remaining unbound target protein level at 1000 nM by Kinomescan method relative to control
[2] = target: Tyrosine-protein kinase Tec (Homo sapiens) (UniProt P42680); assay: Binding affinity to wild-type human partial length TEC (L341 to D620 residues) expressed in bacterial expression system assessed as remaining unbound target protein level at 1000 nM by Kinomescan method relative to control
Tyrosine-protein kinase Tec (Homo sapiens), sequence (P42680 whole entry, the tested form may be a part): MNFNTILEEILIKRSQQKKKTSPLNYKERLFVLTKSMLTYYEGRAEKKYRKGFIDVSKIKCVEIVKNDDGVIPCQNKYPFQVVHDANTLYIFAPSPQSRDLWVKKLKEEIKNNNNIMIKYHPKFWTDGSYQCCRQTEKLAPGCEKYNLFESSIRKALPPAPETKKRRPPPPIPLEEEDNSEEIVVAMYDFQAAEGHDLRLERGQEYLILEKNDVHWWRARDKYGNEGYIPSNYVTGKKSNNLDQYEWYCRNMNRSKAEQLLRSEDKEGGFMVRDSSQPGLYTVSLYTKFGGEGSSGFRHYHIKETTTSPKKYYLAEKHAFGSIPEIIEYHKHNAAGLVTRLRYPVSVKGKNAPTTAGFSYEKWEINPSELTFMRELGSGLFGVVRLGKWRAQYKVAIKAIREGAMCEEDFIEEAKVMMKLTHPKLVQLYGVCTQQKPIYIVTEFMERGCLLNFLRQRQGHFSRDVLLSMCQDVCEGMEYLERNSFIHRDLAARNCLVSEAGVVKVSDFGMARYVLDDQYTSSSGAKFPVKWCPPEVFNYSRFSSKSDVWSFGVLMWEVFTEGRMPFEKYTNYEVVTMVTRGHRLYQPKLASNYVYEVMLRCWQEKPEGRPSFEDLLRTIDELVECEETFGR

[3] = target: Mitogen-activated protein kinase 15 (Homo sapiens) (UniProt Q8TD08); assay: Binding affinity to wild-type human partial length ERK8 (M1 to P437 residues) expressed in bacterial expression system assessed as remaining unbound target protein level at 1000 nM by Kinomescan method relative to control
Mitogen-activated protein kinase 15 (Homo sapiens), sequence (Q8TD08 whole entry, the tested form may be a part): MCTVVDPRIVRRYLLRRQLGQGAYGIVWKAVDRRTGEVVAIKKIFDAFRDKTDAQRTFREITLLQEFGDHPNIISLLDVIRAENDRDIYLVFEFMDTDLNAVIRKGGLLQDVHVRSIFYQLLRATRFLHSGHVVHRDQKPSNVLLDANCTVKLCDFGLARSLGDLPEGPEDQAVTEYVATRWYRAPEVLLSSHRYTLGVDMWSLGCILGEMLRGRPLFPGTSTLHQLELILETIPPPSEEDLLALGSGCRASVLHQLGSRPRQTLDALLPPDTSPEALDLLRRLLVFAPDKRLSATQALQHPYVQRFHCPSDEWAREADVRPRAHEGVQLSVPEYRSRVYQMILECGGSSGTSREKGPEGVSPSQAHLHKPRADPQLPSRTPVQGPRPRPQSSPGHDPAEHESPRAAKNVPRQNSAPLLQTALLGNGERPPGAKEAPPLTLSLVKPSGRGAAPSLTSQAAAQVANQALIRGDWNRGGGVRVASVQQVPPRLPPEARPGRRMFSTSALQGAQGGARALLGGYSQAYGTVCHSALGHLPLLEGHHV
How it was run: (§1)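 KINOMEscan binding panel of 468 kinases/mutants. Inhibitor was tested at a single concentration of 1 μM. Binding is reported as percent of control, defined relative to a DMSO control.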

A-375 = assay: Antiproliferative activity against human A375 cells after 72 hrs by Celltiter-Glo assay; assay type: functional; conditions: A-375, 72 h
How it was run: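 Cells seeded at 3000/well in 96-well plates, exposed to serially diluted compound for 72 h at 37 °C, 5% CO2. Viability read by CellTiter-Glo luminescence and normalized to DMSO control. GI50 derived from curve fit, mean of three independent measurements. Culture media: DMEM/10% FBS for adherent lines; IMDM for MV4-11 and MEC-1/2; RPMI 1640 for suspension lines and CHL.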

[4] = target: Serine/threonine-protein kinase 38 (Homo sapiens) (UniProt Q15208); assay: Binding affinity to wild-type human partial length NDR1 (N33 to E449 residues) expressed in mammalian expression system assessed as remaining unbound target protein level at 1000 nM by Kinomescan method relative to control
Serine/threonine-protein kinase 38 (Homo sapiens), sequence (Q15208 2-465 limits assumed): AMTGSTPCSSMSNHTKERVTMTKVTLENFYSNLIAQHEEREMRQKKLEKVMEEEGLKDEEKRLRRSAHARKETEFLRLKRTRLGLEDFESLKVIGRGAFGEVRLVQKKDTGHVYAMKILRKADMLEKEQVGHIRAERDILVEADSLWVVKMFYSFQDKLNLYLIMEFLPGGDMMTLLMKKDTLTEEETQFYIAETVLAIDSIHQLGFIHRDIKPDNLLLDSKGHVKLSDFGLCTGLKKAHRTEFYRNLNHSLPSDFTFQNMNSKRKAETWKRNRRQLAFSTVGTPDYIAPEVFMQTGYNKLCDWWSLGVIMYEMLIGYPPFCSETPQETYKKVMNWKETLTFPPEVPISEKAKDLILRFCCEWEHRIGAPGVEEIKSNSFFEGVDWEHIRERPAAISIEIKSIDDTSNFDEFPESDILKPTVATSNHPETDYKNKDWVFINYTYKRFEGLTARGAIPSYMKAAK

[5] = target: Serine/threonine-protein kinase 32A (Homo sapiens) (UniProt Q8WU08); assay: Binding affinity to wild-type human full length YANK1 (M1 to L396 residues) expressed in mammalian expression system assessed as remaining unbound target protein level at 1000 nM by Kinomescan method relative to control
Serine/threonine-protein kinase 32A (Homo sapiens), sequence (Q8WU08 whole entry, the tested form may be a part): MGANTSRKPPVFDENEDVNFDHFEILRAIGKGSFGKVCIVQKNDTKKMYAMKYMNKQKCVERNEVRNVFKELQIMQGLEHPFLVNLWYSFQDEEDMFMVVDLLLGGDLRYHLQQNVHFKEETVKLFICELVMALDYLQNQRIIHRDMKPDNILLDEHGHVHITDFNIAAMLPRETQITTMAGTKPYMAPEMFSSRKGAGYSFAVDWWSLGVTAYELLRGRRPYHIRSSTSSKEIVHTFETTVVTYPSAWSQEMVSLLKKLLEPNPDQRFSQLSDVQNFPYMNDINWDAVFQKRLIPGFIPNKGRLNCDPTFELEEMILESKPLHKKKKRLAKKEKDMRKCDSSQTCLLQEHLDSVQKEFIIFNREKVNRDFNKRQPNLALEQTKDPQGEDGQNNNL
How it was run: (§2)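 Profiled in a KINOMEscan binding panel with the inhibitor at a single concentration of 1 μM. Binding to each kinase was read out as percent of control, relative to a DMSO control. Strong binders were defined as those with a percent control value below 1.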

[6] = target: Mitogen-activated protein kinase 4 (Homo sapiens) (UniProt P31152); assay: Binding affinity to wild-type human partial length ERK4 (M1 to L365 residues) expressed in bacterial expression system assessed as remaining unbound target protein level at 1000 nM by Kinomescan method relative to control; how it was run: as §1
[7] = test system: Mycobacterium tuberculosis; assay: Binding affinity to wild-type Mycobacterium tuberculosis partial length PKNB (M1 to G279 residues) expressed in mammalian expression system assessed as remaining unbound target protein level at 1000 nM by Kinomescan method relative to control
How it was run: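 KINOMEscan competition binding panel run at 1 μM inhibitor; binding reported as percent of DMSO control (remaining target bound versus vehicle).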

[8] = target: Ephrin type-A receptor 8 (Homo sapiens) (UniProt P29322); assay: Binding affinity to wild-type human partial length EPHA8 (Q608 to C920 residues) expressed in bacterial expression system assessed as remaining unbound target protein level at 1000 nM by Kinomescan method relative to control
[9] = target: Interleukin-1 receptor-associated kinase 3 (Homo sapiens) (UniProt Q9Y616); assay: Binding affinity to wild-type human partial length IRAK3 (V147 to E596 residues) expressed in bacterial expression system assessed as remaining unbound target protein level at 1000 nM by Kinomescan method relative to control
Interleukin-1 receptor-associated kinase 3 (Homo sapiens), sequence (Q9Y616 whole entry, the tested form may be a part): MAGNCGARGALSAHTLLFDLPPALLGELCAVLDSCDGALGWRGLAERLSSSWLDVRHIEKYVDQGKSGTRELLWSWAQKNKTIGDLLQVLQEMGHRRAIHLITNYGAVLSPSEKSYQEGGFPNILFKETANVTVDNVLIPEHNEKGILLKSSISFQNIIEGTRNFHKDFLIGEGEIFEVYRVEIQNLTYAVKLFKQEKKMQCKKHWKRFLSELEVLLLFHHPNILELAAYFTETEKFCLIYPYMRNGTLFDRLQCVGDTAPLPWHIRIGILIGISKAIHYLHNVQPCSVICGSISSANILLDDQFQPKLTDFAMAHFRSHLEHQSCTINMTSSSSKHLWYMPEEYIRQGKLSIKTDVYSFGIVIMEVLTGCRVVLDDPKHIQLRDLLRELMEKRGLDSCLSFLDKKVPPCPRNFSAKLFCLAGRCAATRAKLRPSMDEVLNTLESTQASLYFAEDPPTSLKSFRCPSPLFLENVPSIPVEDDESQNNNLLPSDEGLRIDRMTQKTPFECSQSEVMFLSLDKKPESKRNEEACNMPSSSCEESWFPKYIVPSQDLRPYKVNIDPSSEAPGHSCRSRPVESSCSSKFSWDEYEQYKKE

[10] = test system: Receptor-type tyrosine-protein kinase FLT3 (Homo sapiens), P36888 [N841I]; assay: Binding affinity to human partial length FLT3 N841I mutant (V592 to Y969 residues) expressed in bacterial expression system assessed as remaining unbound target protein level at 1000 nM by Kinomescan method relative to control
How it was run: (§3)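 KINOMEscan competition-binding profiling across the panel of 468 kinases and mutants, with inhibitor tested at 1 μM. Binding is expressed as percent of control, with DMSO as the reference control.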

[11] = target: Serine/threonine-protein kinase DCLK3 (Homo sapiens) (UniProt Q9C098); assay: Binding affinity to wild-type human partial length DCAMKL3 (E140 to V628 residues) expressed in bacterial expression system assessed as remaining unbound target protein level at 1000 nM by Kinomescan method relative to control
[12] = target: Misshapen-like kinase 1 (Homo sapiens) (UniProt Q8N4C8); assay: Binding affinity to wild-type human partial length MINK (M1 to K312 residues) expressed in mammalian expression system assessed as remaining unbound target protein level at 1000 nM by Kinomescan method relative to control
[13] = target: Megakaryocyte-associated tyrosine-protein kinase (Homo sapiens) (UniProt P42679); assay: Binding affinity to wild-type human full length CTK (M43 to P508 residues) expressed in mammalian expression system assessed as remaining unbound target protein level at 1000 nM by Kinomescan method relative to control
Megakaryocyte-associated tyrosine-protein kinase (Homo sapiens), sequence (P42679 whole entry, the tested form may be a part): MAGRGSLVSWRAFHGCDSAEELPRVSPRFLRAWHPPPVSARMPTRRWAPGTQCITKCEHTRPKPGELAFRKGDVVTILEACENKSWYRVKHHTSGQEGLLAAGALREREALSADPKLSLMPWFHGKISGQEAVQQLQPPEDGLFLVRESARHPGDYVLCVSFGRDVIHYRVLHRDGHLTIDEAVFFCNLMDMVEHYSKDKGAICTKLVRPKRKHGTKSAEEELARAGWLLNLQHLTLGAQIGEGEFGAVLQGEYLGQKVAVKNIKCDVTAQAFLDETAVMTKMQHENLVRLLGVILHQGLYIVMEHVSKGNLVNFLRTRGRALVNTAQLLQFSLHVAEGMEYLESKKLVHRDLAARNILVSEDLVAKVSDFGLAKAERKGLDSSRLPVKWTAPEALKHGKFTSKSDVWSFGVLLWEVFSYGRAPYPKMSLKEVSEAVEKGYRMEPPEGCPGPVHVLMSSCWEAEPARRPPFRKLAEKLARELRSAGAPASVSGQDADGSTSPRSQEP
How it was run: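 Single-point competition binding screen across a panel of 468 kinases and mutants, with the inhibitor at 1 μM. Binding is read out as percent of a DMSO control, and targets below 1 percent control were classed as strong binders.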

[14] = target: Tyrosine-protein kinase ITK/TSK (Homo sapiens) (UniProt Q08881); assay: Binding affinity to wild-type human partial length ITK (R335 to L620 residues) expressed in bacterial expression system assessed as remaining unbound target protein level at 1000 nM by Kinomescan method relative to control
[15] = Cmax in mouse at 10 mg/kg, po by LC-MS/MS analysis; assay type: ADME, organism-based; design: dose 10 mg/kg, route oral; conditions: in vivo
[16] = target: Dual specificity mitogen-activated protein kinase kinase 2 (Homo sapiens) (UniProt P36507); assay: Binding affinity to wild-type human full length MEK2 (M1 to V400 residues) expressed in mammalian expression system assessed as remaining unbound target protein level at 1000 nM by Kinomescan method relative to control
Dual specificity mitogen-activated protein kinase kinase 2 (Homo sapiens), sequence (P36507 whole entry, the tested form may be a part): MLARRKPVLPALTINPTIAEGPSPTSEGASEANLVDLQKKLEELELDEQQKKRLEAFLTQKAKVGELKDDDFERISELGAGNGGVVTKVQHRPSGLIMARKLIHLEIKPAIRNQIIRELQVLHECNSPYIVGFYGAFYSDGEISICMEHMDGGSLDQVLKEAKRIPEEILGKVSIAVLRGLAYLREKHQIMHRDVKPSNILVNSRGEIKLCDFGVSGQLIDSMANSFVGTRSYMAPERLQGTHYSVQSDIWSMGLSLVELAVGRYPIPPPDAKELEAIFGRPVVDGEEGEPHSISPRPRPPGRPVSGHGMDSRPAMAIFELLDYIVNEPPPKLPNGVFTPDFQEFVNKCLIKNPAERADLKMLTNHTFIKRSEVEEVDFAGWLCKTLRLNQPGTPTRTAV
How it was run: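 KINOMEscan competition binding profile across a panel of 468 kinases and mutants, with the inhibitor tested at a single concentration of 1 μM. Binding is reported as percent of control, meaning signal relative to a DMSO control.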

[17] = test system: Epidermal growth factor receptor (Homo sapiens), P00533 [UNDEFINED MUTATION]; assay: Binding affinity to human partial length EGFR L747-S752del/P753S mutant expressed in bacterial expression system assessed as remaining unbound target protein level at 1000 nM by Kinomescan method relative to control; how it was run: as §3
[18] = target: Aurora kinase A (Homo sapiens) (UniProt O14965); assay: Binding affinity to wild-type human partial length AURKA (E122 to K401 residues) expressed in mammalian expression system assessed as remaining unbound target protein level at 1000 nM by Kinomescan method relative to control; how it was run: as §2
Aurora kinase A (Homo sapiens), sequence (O14965 whole entry, the tested form may be a part): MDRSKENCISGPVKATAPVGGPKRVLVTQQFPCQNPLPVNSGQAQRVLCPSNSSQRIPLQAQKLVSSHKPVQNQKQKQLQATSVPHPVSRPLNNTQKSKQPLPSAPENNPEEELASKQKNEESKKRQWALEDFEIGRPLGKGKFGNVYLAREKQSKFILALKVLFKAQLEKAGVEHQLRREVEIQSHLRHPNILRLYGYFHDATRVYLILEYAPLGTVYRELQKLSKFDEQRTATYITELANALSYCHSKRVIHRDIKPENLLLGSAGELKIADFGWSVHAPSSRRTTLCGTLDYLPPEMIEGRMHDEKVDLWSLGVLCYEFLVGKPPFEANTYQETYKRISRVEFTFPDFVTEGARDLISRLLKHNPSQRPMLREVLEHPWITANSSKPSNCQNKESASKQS

[19] = target: Mitogen-activated protein kinase 14 (Homo sapiens) (UniProt Q16539); assay: Binding affinity to wild-type human full length p38-alpha (M1 to S360 residues) expressed in bacterial expression system assessed as remaining unbound target protein level at 1000 nM by Kinomescan method relative to control; how it was run: as §2

cGMP-dependent protein kinase 2 (Homo sapiens), sequence (Q13237 whole entry, the tested form may be a part): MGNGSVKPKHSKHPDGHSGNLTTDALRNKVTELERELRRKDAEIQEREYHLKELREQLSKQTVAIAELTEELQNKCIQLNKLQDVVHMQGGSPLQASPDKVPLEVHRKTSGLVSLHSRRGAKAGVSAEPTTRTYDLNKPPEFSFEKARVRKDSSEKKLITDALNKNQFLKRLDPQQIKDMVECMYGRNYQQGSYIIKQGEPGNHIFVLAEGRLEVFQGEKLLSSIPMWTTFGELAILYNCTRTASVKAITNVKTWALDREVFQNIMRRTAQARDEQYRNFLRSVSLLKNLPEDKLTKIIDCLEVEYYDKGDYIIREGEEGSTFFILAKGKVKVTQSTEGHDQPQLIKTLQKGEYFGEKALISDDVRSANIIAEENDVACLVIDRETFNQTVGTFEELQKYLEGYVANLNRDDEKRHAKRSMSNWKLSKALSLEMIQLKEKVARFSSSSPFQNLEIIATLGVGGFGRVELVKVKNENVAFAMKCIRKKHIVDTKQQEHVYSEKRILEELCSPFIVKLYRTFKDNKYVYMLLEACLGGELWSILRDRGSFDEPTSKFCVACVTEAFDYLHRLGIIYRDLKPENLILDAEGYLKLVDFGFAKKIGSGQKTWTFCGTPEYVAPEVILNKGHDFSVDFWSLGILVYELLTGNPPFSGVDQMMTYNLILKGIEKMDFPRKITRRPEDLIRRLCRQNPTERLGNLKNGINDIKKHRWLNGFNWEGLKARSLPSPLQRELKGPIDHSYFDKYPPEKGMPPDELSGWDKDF

COCCN[C@H]1CC[C@H](Nc2cc(-c3csc(NCC4(C#N)CCOCC4)n3)c(Cl)cn2)CC1
Activity [1]: 100%
Activity [2]: 92%
Activity [3]: 86%
GI50 (A-375): 0.044 µM
Activity [4]: 78%
Activity [5]: 100%
Activity [6]: 99%
Activity [7]: 84%
Activity [8]: 92%
Activity [9]: 96%
Activity [10]: 83%
Activity [11]: 97%
Activity [12]: 92%
Activity [13]: 96%
Activity [14]: 84%
Cmax [15]: 0.116 µg/mL
Activity [16]: 95%
Activity [17]: 79%
Activity [18]: 100%
Activity [19]: 98%
